pIC50: −log10 of the molar value. Activity calls are given as the source filed them. No cut-off for these calls is given here.
How the values were obtained:
[1] = test system: RAW264.7; assay: Cytotoxicity against mouse RAW264.7 cells assessed as reduction in cell viability; format: cell-based
[2] = test system: Rattus norvegicus; assay: Antiinflammatory activity in ig dosed CFA-induced Sprague-Dawley rat model of arthritis assessed as reduction in IL-6 level in serum administered daily for 28 days starting from 14 days post-immunization; format: functional, organism-based
In short: (§1)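 Serum NO, TNF-α, IL-1β and IL-6 measured in adjuvant-arthritic rats given intragastric dosing once daily, days 14–28 after immunization (test agent 40 or 80 mg/kg; aspirin 50 mg/kg), compared with untreated arthritic and normal rats. n=5 per group, mean±s.d.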

[3] = test system: RAW264.7; assay: Cytotoxicity against LPS-induced mouse RAW264.7 cells assessed as reduction in cell viability; format: cell-based
[4] = test system: Rattus norvegicus; assay: Antiarthritic activity in Sprague-Dawley rat model of arthritis assessed as decrease in CFA-induced synovial hyperplasia at 40 and 80 mg/kg, ig administered daily for 28 days starting from 14 days post-immunization and measured every 3 days by H and E staining based histopathological analysis; format: functional, organism-based
In short: (§2)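 Knee joints of adjuvant-arthritic rats were taken after intragastric dosing once daily, days 14–28 post-immunization (test agent 40 or 80 mg/kg; aspirin 50 mg/kg). Sections stained with H&E were scored by microscopy for synovial hyperplasia, inflammatory cell infiltration and bone/cartilage destruction, against normal and untreated arthritic rats.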

[5] = test system: Rattus norvegicus; assay: Antiarthritic activity in Sprague-Dawley rat model of arthritis assessed as inhibition of CFA-induced cartilage destruction at 80 mg/kg, ig administered daily for 28 days starting from 14 days post-immunization and measured every 3 days by H and E staining based histopathological analysis; format: functional, organism-based; in short: as §2
[6] = test system: Rattus norvegicus; assay: Antiarthritic activity in CFA-induced Sprague-Dawley rat arthritic model assessed as inhibition of hind paw swelling at 40 mg/kg, ig administered daily for 28 days starting from 14 days post-immunization and measured on day 30; format: functional, organism-based
In short: (§3)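 Rat adjuvant-induced arthritis. Test agent given intragastrically once daily from day 14 to 28 after adjuvant immunization (40 or 80 mg/kg). Aspirin 50 mg/kg intragastric was the positive control. Hind paw swelling and arthritis index measured every 3 days, with body weight tracked; day 30 also reported. n=5 per group, mean±s.d., Tukey's test.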

[7] = test system: Rattus norvegicus; assay: Antiinflammatory activity in ig dosed CFA-induced Sprague-Dawley rat model of arthritis assessed as reduction in IL-1beta level in serum administered daily for 28 days starting from 14 days post-immunization; format: functional, organism-based; in short: as §1
[8] = test system: RAW264.7; assay: Antiinflammatory activity in mouse RAW264.7 cells assessed as inhibition of LPS-induced NO production preincubated for 1 hr followed by LPS addition and measured after 24 hrs by Griess reagent-based assay; format: functional, cell-based; details: for pIC50: Mus musculus, RAW264.7, read-out: IC50; for IC50: raw264.7
In short: (§4)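 RAW 264.7 cells pretreated with compound for 1 h, then LPS 1 µg/mL for 24 h. Single-point inhibition at 10 µM. IC50 by regression of inhibition over several concentrations. At least three independent experiments.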

[9] = Toxicity in Sprague-Dawley rat model of CFA-induced arthritis assessed as reduction in body weight loss at 40 to 80 mg/kg, ig administered daily for 28 days starting from 14 days post-immunization and measured on day 30; format: organism-based; details: in vivo, po; in short: as §3
[10] = test system: RAW264.7; assay: Antiinflammatory activity in mouse RAW264.7 cells assessed as inhibition of LPS-induced NO production at 10 uM preincubated for 1 hr followed by LPS addition and measured after 24 hrs by Griess reagent-based assay relative to control; format: functional; in short: as §4
[11] = test system: Rattus norvegicus; assay: Antiinflammatory activity in ig dosed CFA-induced Sprague-Dawley rat model of arthritis assessed as reduction in TNF-alpha level in serum administered daily for 28 days starting from 14 days post-immunization; format: functional, organism-based; in short: as §1
[12] = biological target: T1, Nitric oxide synthase, inducible (Mus musculus) (UniProt P29477); assay: Potency index, ratio of indomethacin IC50 to compound IC50 for inhibition of iNOS in LPS-stimulated mouse RAW264.7 cells; format: cell-based
T1 sequence (whole entry): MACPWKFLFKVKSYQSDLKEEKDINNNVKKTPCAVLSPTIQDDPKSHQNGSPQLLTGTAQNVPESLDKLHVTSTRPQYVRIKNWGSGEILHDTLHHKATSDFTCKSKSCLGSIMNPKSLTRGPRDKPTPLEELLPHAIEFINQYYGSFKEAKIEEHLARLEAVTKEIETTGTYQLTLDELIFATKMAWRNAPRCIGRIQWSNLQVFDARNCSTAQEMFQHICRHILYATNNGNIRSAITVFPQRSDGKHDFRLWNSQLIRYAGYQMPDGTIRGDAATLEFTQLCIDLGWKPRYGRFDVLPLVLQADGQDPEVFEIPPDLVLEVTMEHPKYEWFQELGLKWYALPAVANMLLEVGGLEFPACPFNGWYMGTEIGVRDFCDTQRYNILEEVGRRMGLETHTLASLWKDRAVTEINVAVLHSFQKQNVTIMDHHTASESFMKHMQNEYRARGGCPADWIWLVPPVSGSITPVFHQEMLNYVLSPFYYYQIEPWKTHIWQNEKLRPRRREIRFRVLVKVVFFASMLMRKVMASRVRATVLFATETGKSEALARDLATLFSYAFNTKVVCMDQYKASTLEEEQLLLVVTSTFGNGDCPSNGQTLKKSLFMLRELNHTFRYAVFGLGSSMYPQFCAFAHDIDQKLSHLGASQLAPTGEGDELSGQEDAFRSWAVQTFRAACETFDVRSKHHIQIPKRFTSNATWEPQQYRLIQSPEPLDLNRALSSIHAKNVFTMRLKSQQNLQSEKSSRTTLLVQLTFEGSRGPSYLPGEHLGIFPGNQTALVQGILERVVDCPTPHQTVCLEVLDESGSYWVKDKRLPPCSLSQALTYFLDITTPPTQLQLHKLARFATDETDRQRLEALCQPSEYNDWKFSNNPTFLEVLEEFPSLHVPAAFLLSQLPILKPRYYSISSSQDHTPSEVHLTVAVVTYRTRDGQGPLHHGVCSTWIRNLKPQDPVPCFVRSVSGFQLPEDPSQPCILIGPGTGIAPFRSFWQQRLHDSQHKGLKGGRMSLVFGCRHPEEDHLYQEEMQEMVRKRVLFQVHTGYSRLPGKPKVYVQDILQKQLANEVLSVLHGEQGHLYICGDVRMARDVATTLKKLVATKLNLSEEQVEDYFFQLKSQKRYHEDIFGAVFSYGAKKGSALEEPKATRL

[13] = test system: Rattus norvegicus; assay: Antiinflammatory activity in ig dosed CFA-induced Sprague-Dawley rat model of arthritis assessed as reduction in NO level in serum administered daily for 28 days starting from 14 days post-immunization; format: functional, organism-based; in short: as §1
[14] = biological target: T1, Nitric oxide synthase, inducible (Mus musculus); assay: Inhibition of iNOS dimerization in LPS-induced mouse RAW264.7 cells at 1 to 4 uM preincubated for 1 hr followed by LPS-stimulation and measured after 24 hrs by immunoblot analysis; format: cell-based
[15] = biological target: T2, Nitric oxide synthase, inducible (Mus musculus, UniProt P29477); assay: Inhibition of iNOS in LPS-stimulated mouse RAW 264.7 cells preincubated for 1 hr followed by LPS-stimulation and measured after 6 hrs by fluorescence based assay; details: for pIC50: read-out: IC50
T2 sequence (P29477 whole entry): T1 sequence (whole entry)
In short: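 Inhibition calculated relative to LPS-stimulated and unstimulated controls. IC50 obtained by regression of inhibition rates at several concentrations. Indomethacin served as positive control.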

[16] = test system: RAW264.7; assay: Inhibition of iNOS expression in LPS-induced mouse RAW264.7 cells at 1 to 4 uM preincubated for 1 hr followed by LPS-stimulation by Western blot analysis; format: functional, cell-based
In short: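 RAW 264.7 cells pretreated with the indicated compound concentrations for 1 h, then LPS 1 µg/mL for 24 h. iNOS protein assessed by Western blot on 8% SDS-PAGE, with β-actin as loading control. At least three independent experiments, each in duplicate.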

[17] = test system: Rattus norvegicus; assay: Antiarthritic activity in Sprague-Dawley rat model of arthritis assessed as inhibition of CFA-induced inflammatory cell infiltration at 40 and 80 mg/kg, ig administered daily for 28 days starting from 14 days post-immunization and measured every 3 days by H and E staining based histopathological analysis; format: functional, organism-based; in short: as §2
[18] = test system: Rattus norvegicus; assay: Antiarthritic activity in CFA-induced Sprague-Dawley rat arthritic model assessed as inhibition of hind paw swelling at 50 mg/kg, ig administered daily for 28 days starting from 14 days post-immunization and measured on day 30; format: functional, organism-based; in short: as §3
[19] = test system: Rattus norvegicus; assay: Antiarthritic activity in Sprague-Dawley rat model of arthritis assessed as inhibition of CFA-induced inflammatory cell infiltration at 50 mg/kg, ig administered daily for 28 days starting from 14 days post-immunization and measured every 3 days by H and E staining based histopathological analysis; format: functional, organism-based; in short: as §2
[20] = test system: Rattus norvegicus; assay: Antiinflammatory activity in CFA-induced Sprague-Dawley rat model of arthritis assessed as reduction in IL-1beta level in serum at 50 mg/kg, ig administered daily for 28 days starting from 14 days post-immunization; format: functional, organism-based; in short: as §1
[21] = test system: Rattus norvegicus; assay: Antiinflammatory activity in CFA-induced Sprague-Dawley rat model of arthritis assessed as reduction in IL-6 level in serum at 50 mg/kg, ig administered daily for 28 days starting from 14 days post-immunization; format: functional, organism-based; in short: as §1
[22] = test system: Rattus norvegicus; assay: Antiarthritic activity in Sprague-Dawley rat model of arthritis assessed as inhibition of CFA-induced cartilage destruction at 50 mg/kg, ig administered daily for 28 days starting from 14 days post-immunization and measured every 3 days by H and E staining based histopathological analysis; format: functional, organism-based; in short: as §2
[23] = test system: Rattus norvegicus; assay: Antiarthritic activity in Sprague-Dawley rat model of arthritis assessed as effect on CFA-induced synovial hyperplasia at 50 mg/kg, ig administered daily for 28 days starting from 14 days post-immunization and measured every 3 days by H and E staining based histopathological analysis; format: functional, organism-based; in short: as §2
[24] = test system: Rattus norvegicus; assay: Antiinflammatory activity in CFA-induced Sprague-Dawley rat model of arthritis assessed as reduction in NO level in serum at 50 mg/kg, ig administered daily for 28 days starting from 14 days post-immunization; format: functional, organism-based; in short: as §1
[25] = test system: Rattus norvegicus; assay: Antiinflammatory activity in CFA-induced Sprague-Dawley rat model of arthritis assessed as reduction in TNF-alpha level in serum at 50 mg/kg, ig administered daily for 28 days starting from 14 days post-immunization; format: functional, organism-based; in short: as §1

Compound	pIC50 [1]	pIC50 [3]	pIC50 [8]	inhibition at 10 µM [10]	pIC50 [15]	other results
CCCc1nn(C)c2c(NC(C)C)nc(/C=C/c3cc(OC)c(OC)c(OC)c3)nc12	< 4.30	< 4.30	5.50	90.4%	5.95	Activity [2]: Dose-dependent effect; Activity [4]: Active; Activity [5]: Active; inhibition [6]: Active; Activity [7]: Dose-dependent effect; Activity [9]: Non-Toxic; Activity [11]: Dose-dependent effect; Ratio IC50 [12]: 22; Activity [13]: Dose-dependent effect; inhibition [14]: Active; inhibition [16]: inactive; Activity [17]: Active
COc1ccc2c(c1)c(CC(=O)O)c(C)n2C(=O)c1ccc(Cl)cc1 [INDOMETHACIN]	< 4.30	< 4.30		59.2%	4.60	
CCCc1nn(C)c2c(N3CCCC3)nc(-c3cc(OC)c(OC)c(OC)c3)nc12	< 4.30	< 4.30		3.1%		IC50 [8]: Not Active; IC50 [15]: Not Active
CCCc1nn(C)c2c(NCc3ccc(Cl)cc3)nc(/C=C/c3ccco3)nc12	< 4.30	< 4.30	5.03	56.4%	5.37	
CCCc1nn(C)c2c(NCCc3ccc(Cl)cc3)nc(/C=C/c3ccco3)nc12	< 4.30	< 4.30	5.22	79.2%	5.59	
CCCc1nn(C)c2c(N3CCC(O)CC3)nc(/C=C/c3cc(OC)c(OC)c(OC)c3)nc12	< 4.30	< 4.30	4.86	45.3%	5.28	
CCCc1nn(C)c2c(NCC(C)C)nc(/C=C/c3ccccc3)nc12	< 4.30	< 4.30	4.66	33.3%	5.27	
CCCc1nn(C)c2c(Nc3ccc(C(=O)O)cc3)nc(-c3cc(OC)c(OC)c(OC)c3)nc12	< 4.30	< 4.30	4.80	44.9%	4.99	
CCCc1nn(C)c2c(NC(C)C)nc(/C=C/c3ccccc3)nc12	< 4.30	< 4.30	4.91	53.9%	5.07	
CCCc1nn(C)c2c(NC(C)C)nc(-c3cc(OC)c(OC)c(OC)c3)nc12	< 4.30	< 4.30	4.97	51.9%	5.14	
CCCc1nn(C)c2c(Nc3ccccc3)nc(/C=C/c3ccccc3)nc12	< 4.30	< 4.30		4.9%		IC50 [8]: Not Active; IC50 [15]: Not Active
CC(=O)Oc1ccccc1C(=O)O						Activity [18]: Active; Activity [19]: Active; Activity [20]: Active; Activity [21]: Active; Activity [22]: Active; Activity [23]: Active; Activity [24]: Active; Activity [25]: Active
